Results from ChEMBL document CHEMBL5705890, “Antitumor activity of an allosteric inhibitor of centromere-associated protein-E” (Proc Natl Acad Sci U S A, 2010).

Columns and labels:
MDA-MB-231 = test: Anticancer activity against human MDA-MB-231 cells assessed as cell doubling measured for 72 hrs by DAPI staining based analysis; type: functional
NCI-H508 = test: Anticancer activity against human NCI-H508 cells assessed as cell growth inhibition measured after 72 hrs by DAPI staining based analysis; type: functional
NCI-H460 [1] = test: Anticancer activity against human NCI-H460 cells assessed as cell growth inhibition measured after 72 hrs by DAPI staining based analysis; type: functional
CWR22R = test: Anticancer activity against human 22Rv1 cells assessed as cell doubling measured for 72 hrs by DAPI staining based analysis; type: functional
A549 = test: Antitumor activity against human A549 cells in xenograft model assessed as difference between median time to endpoint time of treated versus control group at 125 mg/kg; type: functional
RL95-2 = test: Anticancer activity against human RL95-2 cells assessed as cell doubling measured for 72 hrs by DAPI staining based analysis; type: functional
SK-OV-3 = test: Anticancer activity against human SK-OV-3 cells assessed as cell doubling measured for 72 hrs by DAPI staining based analysis; type: functional
MCF7 = test: Antitumor activity against human MCF7 cells in xenograft model assessed as tumor growth delay at 125 mg/kg relative to control; type: functional
SCC-4 = test: Anticancer activity against human SCC-4 cells assessed as cell growth inhibition measured after 72 hrs by DAPI staining based analysis; type: functional
SAOS-2 = test: Anticancer activity against human SAOS-2 cells assessed as cell growth inhibition measured after 72 hrs by DAPI staining based analysis; type: functional
NCI-H358 = test: Anticancer activity against human NCI-H358 cells assessed as cell growth inhibition measured after 72 hrs by DAPI staining based analysis; type: functional
ARH-77 = test: Anticancer activity against human ARH-77 cells assessed as cell growth inhibition measured after 72 hrs by DAPI staining based analysis; type: functional
Summary of the method: (§1)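 Cells were seeded and, after 24 h, DNA content was read as T0. Cells were then exposed to varying drug concentrations for a further 72 h (T72). Fixed cells were DAPI-stained and DNA content measured by automated imaging. T72 values were normalized to T0. GI50 is the concentration giving 50% growth inhibition between T0 and Ymax, obtained by curve fitting.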

GCT = test: Anticancer activity against human GCT cells assessed as cell growth inhibition measured after 72 hrs by DAPI staining based analysis; type: functional
Summary of the method: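 Cells seeded, DAPI-stained DNA content of fixed cells read by imaging 24 h after seeding (T0), and again after a further 72 h exposure to a range of drug concentrations (T72). T72 values were normalized to T0. Curve fits gave the concentration producing 50% growth inhibition relative to T0 and Ymax (GI50).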

BeWo = test: Anticancer activity against human BeWo cells assessed as cell doubling measured for 72 hrs by DAPI staining based analysis; type: functional
NCI-H146 = test: Anticancer activity against human NCI-H146 cells assessed as cell growth inhibition measured after 72 hrs by DAPI staining based analysis; type: functional
NCI-H2052 = test: Anticancer activity against human NCI-H2052 cells assessed as cell growth inhibition measured after 72 hrs by DAPI staining based analysis; type: functional
NCI-H716 = test: Anticancer activity against human NCI-H716 cells assessed as cell growth inhibition measured after 72 hrs by DAPI staining based analysis; type: functional
NCI-H747 = test: Anticancer activity against human NCI-H747 cells assessed as cell doubling measured for 72 hrs by DAPI staining based analysis; type: functional
Capan-2 = test: Anticancer activity against human Capan-2 cells assessed as cell doubling measured for 72 hrs by DAPI staining based analysis; type: functional
NCI-H2170 = test: Anticancer activity against human NCI-H2170 cells assessed as cell doubling measured for 72 hrs by DAPI staining based analysis; type: functional
BHT-101 = test: Anticancer activity against human BHT-101 cells assessed as cell doubling measured for 72 hrs by DAPI staining based analysis; type: functional
SK-MEL3 = test: Anticancer activity against human SK-MEL3 cells assessed as cell doubling measured for 72 hrs by DAPI staining based analysis; type: functional
ACHN = test: Anticancer activity against human ACHN cells assessed as cell doubling measured for 72 hrs by DAPI staining based analysis; type: functional
COLO 205 = test: Anticancer activity against human COLO 205 cells assessed as cell doubling measured for 72 hrs by DAPI staining based analysis; type: functional
[2] = target: Centromere-associated protein E (Mus musculus, UniProt Q6RT24); test: Binding affinity to wild-type mouse CENP-E assessed as inhibition constant
NCI-H460 [3] = test: Antitumor activity against human NCI-H460 cells in xenograft model assessed as tumor growth delay at 125 mg/kg relative to control; type: functional
COLO 320DM = test: Anticancer activity against human COLO 320DM cells assessed as cell doubling measured for 72 hrs by DAPI staining based analysis; type: functional
SF-539 = test: Anticancer activity against human SF-539 cells assessed as cell doubling measured for 72 hrs by DAPI staining based analysis; type: functional
[4] = Anticancer activity against human MV-522 cells assessed as cell doubling measured for 72 hrs by DAPI staining based analysis; type: functional
NCI-H2171 = test: Anticancer activity against human NCI-H2171 cells assessed as cell growth inhibition measured after 72 hrs by DAPI staining based analysis; type: functional
A498 = test: Anticancer activity against human A498 cells assessed as cell growth inhibition measured after 72 hrs by DAPI staining based analysis; type: functional; summary of the method: as §1
SNU-423 = test: Anticancer activity against human SNU-423 cells assessed as cell doubling measured for 72 hrs by DAPI staining based analysis; type: functional
MC-CAR = test: Anticancer activity against human MC-CAR cells assessed as cell growth inhibition measured after 72 hrs by DAPI staining based analysis; type: functional
Hep 3B2 = test: Anticancer activity against human Hep3B cells assessed as cell growth inhibition measured after 72 hrs by DAPI staining based analysis; type: functional
SW948 = test: Anticancer activity against human SW948 cells assessed as cell doubling measured for 72 hrs by DAPI staining based analysis; type: functional
OVCAR-8 = test: Anticancer activity against human OVCAR-8 cells assessed as cell growth inhibition measured after 72 hrs by DAPI staining based analysis; type: functional
786-0 = test: Anticancer activity against human 786-0 cells assessed as cell growth inhibition measured after 72 hrs by DAPI staining based analysis; type: functional; summary of the method: as §1
[5] = Anticancer activity against human A7 cells assessed as cell growth inhibition measured after 72 hrs by DAPI staining based analysis; type: functional; summary of the method: as §1
[6] = target: Centromere-associated protein E (Homo sapiens, UniProt Q02224); test: Uncompetitive binding affinity to microtubule-stimulated ATPase activity of C-terminal 6-his-tagged CENP-E (2 to 340 residues)(unknown origin) expressed in Escherichia coli BL21(DE3) assessed as apparent inhibition constant; settings: read-out: Ki(app)
Summary of the method: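 CENP-E motor domain (residues 2–340, C-terminal 6-his, from E. coli BL21(DE3)) run in MT-stimulated ATPase with 500 μM ATP, 5 μM paclitaxel-stabilized MT, 1 nM enzyme in PEM25 buffer, pH 6.8. Apparent Ki taken from the concentration-response curves with explicit correction for enzyme concentration.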

Centromere-associated protein E (Mus musculus, UniProt Q6RT24), sequence (Q6RT24 whole entry): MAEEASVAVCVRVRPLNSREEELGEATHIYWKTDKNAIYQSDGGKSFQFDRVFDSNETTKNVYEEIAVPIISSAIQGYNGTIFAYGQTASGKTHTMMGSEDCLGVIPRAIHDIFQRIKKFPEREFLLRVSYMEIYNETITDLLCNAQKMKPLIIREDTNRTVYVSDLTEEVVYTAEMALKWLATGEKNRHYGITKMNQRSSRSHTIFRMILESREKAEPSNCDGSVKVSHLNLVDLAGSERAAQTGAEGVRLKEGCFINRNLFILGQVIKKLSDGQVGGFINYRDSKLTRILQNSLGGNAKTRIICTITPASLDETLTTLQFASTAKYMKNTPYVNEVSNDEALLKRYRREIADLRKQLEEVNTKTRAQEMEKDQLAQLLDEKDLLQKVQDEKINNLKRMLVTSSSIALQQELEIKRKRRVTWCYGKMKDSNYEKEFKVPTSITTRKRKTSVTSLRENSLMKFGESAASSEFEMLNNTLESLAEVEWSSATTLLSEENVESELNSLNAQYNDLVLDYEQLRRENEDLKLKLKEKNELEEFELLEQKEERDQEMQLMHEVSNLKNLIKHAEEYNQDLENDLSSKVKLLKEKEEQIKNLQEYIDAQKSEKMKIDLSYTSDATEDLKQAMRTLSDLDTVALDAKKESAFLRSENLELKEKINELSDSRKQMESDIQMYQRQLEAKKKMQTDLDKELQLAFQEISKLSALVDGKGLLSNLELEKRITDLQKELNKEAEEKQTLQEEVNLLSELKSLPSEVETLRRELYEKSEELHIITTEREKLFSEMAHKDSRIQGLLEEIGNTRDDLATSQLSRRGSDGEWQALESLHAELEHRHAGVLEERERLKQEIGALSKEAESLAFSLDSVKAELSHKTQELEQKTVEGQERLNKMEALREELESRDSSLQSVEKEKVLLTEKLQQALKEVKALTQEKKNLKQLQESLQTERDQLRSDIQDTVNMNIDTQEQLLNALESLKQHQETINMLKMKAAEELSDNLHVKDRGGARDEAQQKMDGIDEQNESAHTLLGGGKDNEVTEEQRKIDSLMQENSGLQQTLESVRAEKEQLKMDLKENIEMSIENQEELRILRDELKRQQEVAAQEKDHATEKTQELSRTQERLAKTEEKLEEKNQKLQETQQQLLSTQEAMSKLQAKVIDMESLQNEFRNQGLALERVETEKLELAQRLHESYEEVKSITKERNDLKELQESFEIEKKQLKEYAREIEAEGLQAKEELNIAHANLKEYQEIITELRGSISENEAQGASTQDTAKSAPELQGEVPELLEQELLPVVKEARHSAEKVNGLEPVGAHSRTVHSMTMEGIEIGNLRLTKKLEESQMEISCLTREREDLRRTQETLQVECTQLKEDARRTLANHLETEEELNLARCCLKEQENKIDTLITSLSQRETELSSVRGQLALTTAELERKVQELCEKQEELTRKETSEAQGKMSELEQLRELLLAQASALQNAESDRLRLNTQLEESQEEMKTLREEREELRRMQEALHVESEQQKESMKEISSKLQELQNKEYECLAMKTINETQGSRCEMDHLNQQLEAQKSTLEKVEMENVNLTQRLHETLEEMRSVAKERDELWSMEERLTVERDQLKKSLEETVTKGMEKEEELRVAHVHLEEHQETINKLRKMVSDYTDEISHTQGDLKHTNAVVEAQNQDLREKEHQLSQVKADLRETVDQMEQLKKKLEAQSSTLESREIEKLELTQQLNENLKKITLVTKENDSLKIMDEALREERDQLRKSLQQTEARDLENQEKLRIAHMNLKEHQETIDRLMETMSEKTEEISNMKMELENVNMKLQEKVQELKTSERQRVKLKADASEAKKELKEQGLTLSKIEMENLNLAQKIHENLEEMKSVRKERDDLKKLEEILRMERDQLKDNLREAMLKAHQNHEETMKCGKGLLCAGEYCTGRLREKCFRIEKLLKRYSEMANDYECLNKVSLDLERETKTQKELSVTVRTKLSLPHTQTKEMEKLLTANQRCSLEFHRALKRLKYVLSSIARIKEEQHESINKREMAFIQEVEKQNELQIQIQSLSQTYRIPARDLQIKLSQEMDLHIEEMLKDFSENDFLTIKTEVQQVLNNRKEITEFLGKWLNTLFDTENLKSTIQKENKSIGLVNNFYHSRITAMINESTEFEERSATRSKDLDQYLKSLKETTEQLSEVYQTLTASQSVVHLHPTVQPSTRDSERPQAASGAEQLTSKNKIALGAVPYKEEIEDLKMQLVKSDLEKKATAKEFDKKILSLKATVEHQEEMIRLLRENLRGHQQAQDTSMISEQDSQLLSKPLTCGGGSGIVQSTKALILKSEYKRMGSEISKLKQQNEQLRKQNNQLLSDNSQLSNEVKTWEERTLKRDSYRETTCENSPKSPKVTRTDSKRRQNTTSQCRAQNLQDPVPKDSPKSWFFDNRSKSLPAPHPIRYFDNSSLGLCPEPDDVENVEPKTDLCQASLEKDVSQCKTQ
Centromere-associated protein E (Homo sapiens, UniProt Q02224), sequence (Q02224 whole entry, the tested form may be a part): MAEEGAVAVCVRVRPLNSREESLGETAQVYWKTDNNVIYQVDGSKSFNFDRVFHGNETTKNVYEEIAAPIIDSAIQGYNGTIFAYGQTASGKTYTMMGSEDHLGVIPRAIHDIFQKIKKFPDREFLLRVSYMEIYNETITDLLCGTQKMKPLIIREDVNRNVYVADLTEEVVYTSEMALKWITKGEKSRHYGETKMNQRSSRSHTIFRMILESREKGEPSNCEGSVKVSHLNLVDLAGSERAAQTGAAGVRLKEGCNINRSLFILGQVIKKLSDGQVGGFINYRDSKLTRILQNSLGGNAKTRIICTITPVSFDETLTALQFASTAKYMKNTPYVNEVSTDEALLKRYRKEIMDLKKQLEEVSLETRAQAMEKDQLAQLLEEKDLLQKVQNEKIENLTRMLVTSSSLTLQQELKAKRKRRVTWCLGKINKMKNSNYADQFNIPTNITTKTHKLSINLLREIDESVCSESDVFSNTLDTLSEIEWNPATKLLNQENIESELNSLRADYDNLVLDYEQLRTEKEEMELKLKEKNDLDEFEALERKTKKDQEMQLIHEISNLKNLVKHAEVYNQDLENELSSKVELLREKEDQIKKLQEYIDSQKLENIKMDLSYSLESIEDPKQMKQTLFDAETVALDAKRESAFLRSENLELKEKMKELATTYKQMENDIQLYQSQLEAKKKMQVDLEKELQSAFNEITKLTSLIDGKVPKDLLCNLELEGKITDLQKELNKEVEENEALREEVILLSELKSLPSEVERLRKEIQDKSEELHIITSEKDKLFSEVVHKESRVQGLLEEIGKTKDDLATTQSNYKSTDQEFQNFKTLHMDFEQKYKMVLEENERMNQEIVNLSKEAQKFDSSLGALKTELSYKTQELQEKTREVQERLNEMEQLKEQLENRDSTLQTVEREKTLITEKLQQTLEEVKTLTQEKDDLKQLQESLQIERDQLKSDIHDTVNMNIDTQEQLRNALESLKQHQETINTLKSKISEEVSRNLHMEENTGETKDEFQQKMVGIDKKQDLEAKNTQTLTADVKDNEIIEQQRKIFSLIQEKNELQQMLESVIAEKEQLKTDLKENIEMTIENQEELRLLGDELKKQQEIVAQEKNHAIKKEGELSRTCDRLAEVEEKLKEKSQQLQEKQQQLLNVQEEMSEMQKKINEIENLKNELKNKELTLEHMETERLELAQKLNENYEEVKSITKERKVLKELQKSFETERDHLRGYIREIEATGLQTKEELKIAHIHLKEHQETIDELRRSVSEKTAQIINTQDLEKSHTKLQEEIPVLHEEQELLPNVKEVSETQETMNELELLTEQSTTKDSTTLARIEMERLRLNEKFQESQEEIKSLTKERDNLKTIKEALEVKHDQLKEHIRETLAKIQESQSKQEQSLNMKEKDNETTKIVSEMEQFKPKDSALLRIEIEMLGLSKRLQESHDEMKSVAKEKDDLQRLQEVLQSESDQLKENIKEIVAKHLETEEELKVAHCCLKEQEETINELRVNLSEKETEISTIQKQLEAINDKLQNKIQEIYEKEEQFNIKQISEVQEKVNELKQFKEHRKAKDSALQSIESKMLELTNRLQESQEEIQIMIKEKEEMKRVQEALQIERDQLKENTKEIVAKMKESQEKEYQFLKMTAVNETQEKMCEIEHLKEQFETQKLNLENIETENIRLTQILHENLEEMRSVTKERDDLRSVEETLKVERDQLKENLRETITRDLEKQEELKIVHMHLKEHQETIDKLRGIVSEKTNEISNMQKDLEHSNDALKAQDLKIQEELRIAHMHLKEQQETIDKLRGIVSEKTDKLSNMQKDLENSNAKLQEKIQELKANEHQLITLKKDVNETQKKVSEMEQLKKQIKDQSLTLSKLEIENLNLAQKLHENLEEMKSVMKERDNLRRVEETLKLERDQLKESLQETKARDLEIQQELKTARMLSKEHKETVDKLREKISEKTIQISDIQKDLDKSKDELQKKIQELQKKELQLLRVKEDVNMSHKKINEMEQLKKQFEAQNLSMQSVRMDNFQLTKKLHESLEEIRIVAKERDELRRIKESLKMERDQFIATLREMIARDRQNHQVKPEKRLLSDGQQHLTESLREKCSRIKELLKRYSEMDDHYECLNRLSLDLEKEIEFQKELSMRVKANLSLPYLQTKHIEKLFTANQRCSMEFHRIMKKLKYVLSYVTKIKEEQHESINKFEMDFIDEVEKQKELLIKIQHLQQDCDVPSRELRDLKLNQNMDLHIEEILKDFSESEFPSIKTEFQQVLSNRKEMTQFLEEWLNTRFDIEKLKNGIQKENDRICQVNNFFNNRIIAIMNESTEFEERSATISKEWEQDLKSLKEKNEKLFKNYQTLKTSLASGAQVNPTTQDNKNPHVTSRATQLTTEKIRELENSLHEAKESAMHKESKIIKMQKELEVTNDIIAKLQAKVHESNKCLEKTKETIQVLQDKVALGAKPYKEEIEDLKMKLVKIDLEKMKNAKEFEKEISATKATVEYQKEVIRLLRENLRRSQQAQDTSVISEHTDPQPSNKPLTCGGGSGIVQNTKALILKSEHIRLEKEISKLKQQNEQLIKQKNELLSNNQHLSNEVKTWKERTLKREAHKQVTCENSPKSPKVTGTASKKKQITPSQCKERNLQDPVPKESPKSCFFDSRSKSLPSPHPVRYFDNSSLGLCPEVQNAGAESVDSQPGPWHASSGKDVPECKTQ

Structure (SMILES): CC(C)Oc1ccc(C(=O)N[C@H](CNC(=O)CN(C)C)Cc2ccc(-c3cn4cccc([C@H](C)O)c4n3)cc2)cc1Cl [GSK-923295A]
- Activity (MDA-MB-231): 2.32
- GI50 (NCI-H508): 32 nM
- GI50 (NCI-H460 [1]): 29 nM
- Activity (CWR22R): 2.46
- Time (A549): 25.3 days
- Activity (RL95-2): 2.48
- Activity (SK-OV-3): 1.72
- Activity (MCF7): 58%
- GI50 (SCC-4): 28 nM
- GI50 (SAOS-2): 41 nM
- GI50 (NCI-H358): 18 nM
- GI50 (ARH-77): 34 nM
- GI50 (GCT): 23 nM
- Activity (BeWo): 2.95
- GI50 (NCI-H146): 5230 nM
- GI50 (NCI-H2052): 44 nM
- GI50 (NCI-H716): 174 nM
- Activity (NCI-H747): 2.19
- Activity (Capan-2): 1.89
- Activity (NCI-H2170): 1.69
- Activity (BHT-101): 2.09
- Activity (SK-MEL3): 1.11
- Activity (ACHN): 2.51
- Activity (COLO 205): 3.3
- Ki [2]: 67 nM
- Activity (NCI-H460 [3]): 210%
- Activity (COLO 320DM): 3.85
- Activity (SF-539): 2.08
- Activity [4]: 2.81
- GI50 (NCI-H2171): 24 nM
- GI50 (A498): 81 nM
- Activity (SNU-423): 1.44
- GI50 (MC-CAR): 86 nM
- GI50 (Hep 3B2): 164 nM
- Activity (SW948): 1.9
- GI50 (OVCAR-8): 50 nM
- GI50 (786-0): 45 nM
- GI50 [5]: 40 nM
- Ki [6]: 3.2 nM
